Activity calls are given as the source filed them.
How the values were obtained:
[1] = target: Mu-type opioid receptor (Cavia porcellus) (UniProt P97266); assay: Agonist activity at MOR in Dunkin-Hartley guinea pig ileum assessed as inhibition of electrically-evoked contractions in presence of opioid receptor antagonist naloxone; assay type: tissue-based
Procedure, shortened: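 Cumulative concentration–response curves were run on electrically stimulated guinea-pig ileum strips (2 g load; 0.1 Hz, 0.3 ms, 200 mA) with a single naloxone concentration of 10^-6 M. […]. Contractions were scored as percentage change from baseline.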

[2] = target: Kappa-type opioid receptor (Rattus norvegicus, UniProt P34975); assay: Displacement of [3H]U69593 from rat KOR expressed in CHO cells; assay type: cell-based
Chain of Kappa-type opioid receptor (Rattus norvegicus, UniProt P34975) (P34975 whole entry): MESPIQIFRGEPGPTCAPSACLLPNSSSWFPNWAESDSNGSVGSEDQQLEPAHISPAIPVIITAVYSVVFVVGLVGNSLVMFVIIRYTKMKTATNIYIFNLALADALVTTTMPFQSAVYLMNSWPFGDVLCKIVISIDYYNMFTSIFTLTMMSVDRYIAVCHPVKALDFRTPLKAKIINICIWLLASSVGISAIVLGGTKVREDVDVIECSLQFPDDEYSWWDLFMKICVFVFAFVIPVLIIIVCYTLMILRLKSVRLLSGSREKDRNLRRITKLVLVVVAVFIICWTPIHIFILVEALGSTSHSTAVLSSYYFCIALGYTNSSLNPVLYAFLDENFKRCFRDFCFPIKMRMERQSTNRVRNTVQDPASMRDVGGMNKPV

Mu-type opioid receptor [3] = target: T1, Mu-type opioid receptor (Homo sapiens, UniProt P35372); assay: Displacement of [3H]DAMGO from MOR in HEK293 cells; assay type: cell-based
T1 sequence (P35372 whole entry): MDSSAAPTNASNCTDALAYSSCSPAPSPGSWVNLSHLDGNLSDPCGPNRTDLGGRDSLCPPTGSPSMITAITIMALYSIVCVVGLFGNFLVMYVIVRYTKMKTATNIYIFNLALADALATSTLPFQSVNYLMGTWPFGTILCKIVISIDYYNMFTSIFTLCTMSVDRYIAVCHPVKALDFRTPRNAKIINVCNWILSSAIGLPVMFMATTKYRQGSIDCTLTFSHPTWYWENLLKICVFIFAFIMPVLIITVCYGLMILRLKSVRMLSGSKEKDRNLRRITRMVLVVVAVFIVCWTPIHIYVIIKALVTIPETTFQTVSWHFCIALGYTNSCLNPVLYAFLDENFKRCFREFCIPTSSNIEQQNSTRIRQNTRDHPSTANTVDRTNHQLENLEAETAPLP

Homo sapiens [4] = organism: Homo sapiens; assay: Selectivity ratio of Ki for displacement of [3H]DPDPE from human DOR expressed in CHO cells to Ki for displacement of [3H]DAMGO from MOR in HEK293 cells; assay type: cell-based
[5] = target: Delta-type opioid receptor (Homo sapiens, UniProt P41143); assay: Displacement of [3H]DPDPE from human DOR expressed in CHO cells; assay type: cell-based
Chain of Delta-type opioid receptor (P41143 whole entry): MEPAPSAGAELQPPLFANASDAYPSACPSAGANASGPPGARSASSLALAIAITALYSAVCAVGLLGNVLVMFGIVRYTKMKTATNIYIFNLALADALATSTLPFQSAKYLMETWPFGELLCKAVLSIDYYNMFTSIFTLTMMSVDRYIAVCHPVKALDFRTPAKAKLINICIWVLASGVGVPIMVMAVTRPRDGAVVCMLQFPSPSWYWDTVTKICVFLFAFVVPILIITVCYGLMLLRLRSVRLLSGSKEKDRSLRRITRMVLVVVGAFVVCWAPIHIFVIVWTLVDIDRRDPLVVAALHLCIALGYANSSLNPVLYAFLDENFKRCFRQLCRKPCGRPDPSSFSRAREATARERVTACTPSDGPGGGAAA

[6] = Selectivity ratio of Ki for displacement of [3H]U69593 from rat KOR expressed in CHO cells to Ki for displacement of [3H]DAMGO from MOR in HEK293 cells; assay type: cell-based
[7] = target: Mu-type opioid receptor (Cavia porcellus) (UniProt P97266); assay: Agonist activity at MOR in Dunkin-Hartley guinea pig ileum assessed as inhibition of electrically-evoked contractions; assay type: tissue-based
Procedure, shortened: (§1)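 Guinea-pig ileum strips held under a 2 g load and equilibrated for 60 min. Contractions were evoked by transmural single pulses (0.1 Hz, 0.3 ms, 200 mA), followed by a further 60–90 min equilibration with repeated Krebs changes. Compound was added cumulatively, at least 5 min per step. Inhibition was expressed as percentage change from baseline, with EC50 from non-linear curve fitting (n = 6–8).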

[8] = target: Mu-type opioid receptor (Cavia porcellus) (UniProt P97266); assay: Agonist activity at MOR in Dunkin-Hartley guinea pig ileum assessed as inhibition of electrically-evoked contractions in presence of mu-opioid receptor antagonist naloxonazine; assay type: tissue-based
Procedure, shortened: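 Electrically stimulated guinea-pig ileum strips (2 g load; single pulses 0.1 Hz, 0.3 ms, 200 mA) were tested with naloxonazine present at 10^-6 M. Agonist was added cumulatively, at least 5 min apart, after 60–90 min equilibration in Krebs. Response was taken as percentage inhibition from baseline, with EC50 by non-linear fitting (n = 6–8).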

Mus musculus [9] = assay: Antinociceptive activity in CB1 mouse assessed as increase in tail flick latency at 5 mg/kg, ip up to 90 mins; assay type: functional, organism-based
Mus musculus [10] = assay: Antinociceptive activity in ip dosed CB1 mouse assessed as increase in tail flick latency after 30 mins; assay type: functional, organism-based
[11] = target: Mu-type opioid receptor (Cavia porcellus) (UniProt P97266); assay: Agonist activity at MOR in Dunkin-Hartley guinea pig ileum assessed as inhibition of electrically-evoked contractions in presence of mu-opioid receptor agonist DAMGO; assay type: tissue-based; procedure, shortened: as §1
[12] = target: Mu-type opioid receptor (Cavia porcellus) (UniProt P97266); assay: Agonist activity at MOR in Dunkin-Hartley guinea pig ileum assessed as inhibition of electrically-evoked contractions in presence of kappa-opioid receptor antagonist norBNI; assay type: tissue-based; procedure, shortened: as §1
Mus musculus [13] = assay: Antinociceptive activity in CB1 mouse assessed as increase in tail flick latency at 5 mg/kg, ip administered 45 mins post naloxone challenge measured up to 90 mins in presence of naloxone; assay type: functional, organism-based
Procedure, shortened: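 Naloxone was given at 3 mg/kg ip, 45 min before 5 mg/kg ip test compound, in male Swiss CB1 mice (25–30 g). Infrared tail-flick latency (lower third of tail, 10 s cutoff, baseline mean of three readings) was measured at 30, 60 and 90 min post-injection (n = 8).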

Mus musculus [14] = assay: Antinociceptive activity in CB1 mouse assessed as increase in tail flick latency at 5 mg/kg, ip after 60 mins; assay type: functional, organism-based
[15] = target: Kappa-type opioid receptor (Homo sapiens, UniProt P41145); assay: Displacement of [3H]Diprenorphine from human KOR expressed in HEK293 cell membranes by liquid scintillation counting
Chain of Kappa-type opioid receptor (Homo sapiens, UniProt P41145) (P41145 whole entry): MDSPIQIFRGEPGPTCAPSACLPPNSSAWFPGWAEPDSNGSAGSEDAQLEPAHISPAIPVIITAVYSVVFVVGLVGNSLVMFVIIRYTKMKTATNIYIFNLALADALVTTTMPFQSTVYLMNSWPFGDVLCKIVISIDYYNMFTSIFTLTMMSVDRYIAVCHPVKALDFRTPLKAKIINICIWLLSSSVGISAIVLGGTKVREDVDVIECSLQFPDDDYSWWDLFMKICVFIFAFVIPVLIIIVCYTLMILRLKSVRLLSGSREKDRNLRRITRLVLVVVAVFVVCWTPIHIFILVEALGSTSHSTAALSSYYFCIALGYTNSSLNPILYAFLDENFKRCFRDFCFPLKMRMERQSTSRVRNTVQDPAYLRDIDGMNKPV

Mu-type opioid receptor [16] = target: T1, Mu-type opioid receptor; assay: Displacement of [3H]Diprenorphine from human MOR expressed in HEK293 cell membranes by liquid scintillation counting
Homo sapiens [17] = organism: Homo sapiens; assay: Selectivity ratio of Ki for displacement of [3H]Diprenorphine from human KOR expressed in HEK293 cell membranes to Ki for displacement of [3H]Diprenorphine from human MOR expressed in HEK293 cell membranes

Chain of Mu-type opioid receptor (Cavia porcellus) (P97266 whole entry): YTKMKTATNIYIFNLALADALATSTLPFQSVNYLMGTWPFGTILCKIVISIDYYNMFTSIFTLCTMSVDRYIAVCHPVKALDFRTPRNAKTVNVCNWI

C[C@H]1[C@H]2Cc3ccc(O)cc3[C@]1(C)CCN2CCC(=O)NC(c1ccccc1)c1ccccc1
pD2 [1]: 4.1 | Ki [2]: 680 nM | Ki (Mu-type opioid receptor [3]): 84 nM | Ratio Ki (Homo sapiens [4]): 34.5 | Ki [5]: 2900 nM | Ratio Ki [6]: 8.09

C[C@H]1[C@H]2Cc3ccc(O)cc3[C@]1(C)CCN2CCC(=O)N(C)C(c1ccccc1)c1ccccc1
Ki [2]: 370 nM | Ki (Mu-type opioid receptor [3]): 160 nM | Ratio Ki (Homo sapiens [4]): 8.75 | Ki [5]: 1400 nM | pD2 [7]: 5.7 | Ratio Ki [6]: 2.31

C[C@H]1[C@H]2Cc3ccc(O)cc3[C@]1(C)CCN2CCC(=O)NCC(c1ccccc1)c1ccccc1
pD2 [1]: 6.4 | Ki [2]: 190 nM | pD2 [8]: 6.5 | Ki (Mu-type opioid receptor [3]): 0.5 nM | Ratio Ki (Homo sapiens [4]): 880 | Activity (Mus musculus [9]): Active | Ki [5]: 440 nM | Activity (Mus musculus [10]): Dose-dependent effect | pD2 [11]: 7 | Activity [7]: Dose-dependent effect | pD2 [7]: 6.8 | Ratio Ki [6]: 380 | pD2 [12]: 6.9 | Activity (Mus musculus [13]): inactive

C[C@H]1[C@H]2Cc3ccc(O)cc3[C@]1(C)CCN2CCC(=O)N1CCc2ccccc2[C@@H]1c1ccccc1
Ki [2]: 900 nM | Ki (Mu-type opioid receptor [3]): 380 nM | Ratio Ki (Homo sapiens [4]): 35 | Ki [5]: 2900 nM | Ratio Ki [6]: 12.5

CN1CC[C@]23c4c5ccc(O)c4O[C@H]2[C@@H](O)C=C[C@H]3[C@H]1C5
Activity (Mus musculus [14]): Active | Activity (Mus musculus [9]): Active

COc1ccsc1CNCC[C@@]1(c2ccccn2)CCC2(CCCC2)OC1
Ki [15]: < 10000 nM | Ki (Mu-type opioid receptor [16]): 6 nM | Ratio Ki (Homo sapiens [17]): 1670

C[C@H]1[C@H]2Cc3ccc(O)cc3[C@]1(C)CCN2CCC(=O)N1CCc2ccccc2[C@H]1c1ccccc1
Ki [2]: 1900 nM | Ki (Mu-type opioid receptor [3]): 470 nM | Ratio Ki (Homo sapiens [4]): 16.8 | Ki [5]: 7900 nM | Ratio Ki [6]: 4.04

C[C@H]1[C@H]2Cc3ccc(O)cc3[C@]1(C)CCN2CCC(=O)Nc1ccccc1
Ki [2]: 110 nM | Ratio Ki (Homo sapiens [4]): 33.8 | Ratio Ki [6]: 132

C[C@H]1[C@H]2Cc3ccc(O)cc3[C@]1(C)CCN2CCC(=O)N1CCc2ccccc2C1c1ccccc1 (mixture of isomers)
Ki (Mu-type opioid receptor [3]): 96 nM

— ChEMBL document CHEMBL4428114, “An LP1 analogue, selective MOR agonist with a peculiar pharmacological profile, used to scrutiny the ligand binding domain” (Bioorg Med Chem, 2016)
